Experimental data reported in ChEMBL document CHEMBL2331277, “Design, synthesis and pharmacological evaluation of omeprazole-like agents with anti-inflammatory activity” (2013).

Columns and labels:
[1] = test system: Rattus norvegicus; experiment: Antiulcerogenic activity in pylorus ligation-induced gastric ulcer Sprague-Dawley rat model assessed as stomach H+/K+-ATPase activity measuring Pi release per hour per mg protein at 7.2 mg/kg, po for 3 days (Rvb =11.44 +/-1.5 umol ); format: functional
[2] = test system: Rattus norvegicus; experiment: Antiinflammatory activity against carrageenan-induced paw edema in Sprague-Dawley rat assessed as inhibition of paw volume at 30 mg/kg, po measured 180 mins post challenge by plethysmometer; format: functional; settings: 3 h
[3] = test system: Rattus norvegicus; experiment: Antiinflammatory activity against carrageenan-induced paw edema in Sprague-Dawley rat assessed as paw volume at 30 mg/kg, po measured 60 mins post challenge by plethysmometer (reference value: 0.90 +/- 0.03 ml); format: functional
[4] = test system: Rattus norvegicus; experiment: Antiulcerogenic activity in pylorus ligation-induced gastric ulcer Sprague-Dawley rat model assessed as stomach peptic activity measuring tyrosine release for 4 hrs at 7.2 mg/kg, po for 3 days (Rvb =5.70 +/-2.40 ug/ml ); format: functional
In short: (§1)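 Pylorus-ligated rat model as above (3-day oral dosing, 3.6 or 7.2 mg/kg, 5 h ligation). Gastric juice sample (0.1 ml) was incubated with 2.9 ml acid hemoglobin substrate (2.5 g/100 ml, pH 2.2) for 30 min at 37 °C. Reaction was stopped with ice-cold 0.6 M TCA and centrifuged. Liberated amino acids were read by Lowry, expressed as µg tyrosine/ml.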

[5] = test system: Rattus norvegicus; experiment: Antiinflammatory activity against carrageenan-induced paw edema in Sprague-Dawley rat assessed as paw volume at 20 mg/kg, po measured 120 mins post challenge by plethysmometer (reference value: 1.13 +/- 0.04 ml); format: functional
[6] = test system: Rattus norvegicus; experiment: Antiulcerogenic activity in pylorus ligation-induced gastric ulcer Sprague-Dawley rat model assessed as volume of gastric juice at 7.2 mg/kg, po for 3 days (Rvb =5.96 +/-0.80 ml ); format: functional
[7] = test system: Rattus norvegicus; experiment: Antiulcerogenic activity in pylorus ligation-induced gastric ulcer Sprague-Dawley rat model assessed as stomach peptic activity measuring tyrosine release for 4 hrs at 3.6 mg/kg, po for 3 days (Rvb =5.70 +/-2.40 ug/ml ); format: functional; in short: as §1
[8] = test system: Rattus norvegicus; experiment: Antiulcerogenic activity in pylorus ligation-induced gastric ulcer Sprague-Dawley rat model assessed as pH of gastric juice at 7.2 mg/kg, po for 3 days (Rvb =2.60 +/-0.55 ); format: functional
[9] = test system: Rattus norvegicus; experiment: Antiinflammatory activity against carrageenan-induced paw edema in Sprague-Dawley rat assessed as inhibition of paw volume at 10 mg/kg, po measured 180 mins post challenge by plethysmometer; format: functional; settings: 3 h
[10] = test system: Mus musculus; experiment: Antiulcerogenic activity in ethanol-induced gastric ulcer Swiss albino mouse model assessed as lesion length at 7.2 mg/kg administered intragastrically for 3 days; format: functional, Stomach; settings: route intragastric
In short: (§2)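 Mice, n = 6 per group, given 3.6 or 7.2 mg/kg, omeprazole 3.6 mg/kg, or vehicle (0.25% w/v carboxymethyl cellulose) for 3 days. After a 24 h fast, 90% ethanol (10 ml/kg) was given intragastrically. Animals were killed 1 h later. Stomachs were opened along the greater curvature and lesion lengths measured under a microscope.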

[11] = test system: Rattus norvegicus; experiment: Antiinflammatory activity against carrageenan-induced paw edema in Sprague-Dawley rat assessed as inhibition of paw volume at 20 mg/kg, po measured 180 mins post challenge by plethysmometer; format: functional; settings: 3 h
[12] = test system: Rattus norvegicus; experiment: Antiinflammatory activity against carrageenan-induced paw edema in Sprague-Dawley rat assessed as paw volume at 10 mg/kg, po measured 60 mins post challenge by plethysmometer (reference value: 0.90 +/- 0.03 ml); format: functional
[13] = test system: Mus musculus; experiment: Antiulcerogenic activity in ethanol-induced gastric ulcer Swiss albino mouse model assessed as inhibition of ulceration at 3.6 mg/kg administered intragastrically for 3 days relative to control; format: functional; settings: Stomach, po, 72 h, route intragastric; in short: as §2
[14] = test system: Rattus norvegicus; experiment: Antiinflammatory activity against carrageenan-induced paw edema in Sprague-Dawley rat assessed as paw volume at 10 mg/kg, po measured 120 mins post challenge by plethysmometer (reference value: 1.13 +/- 0.04 ml); format: functional
[15] = test system: Mus musculus; experiment: Antiulcerogenic activity in ethanol-induced gastric ulcer Swiss albino mouse model assessed as lesion length at 3.6 mg/kg administered intragastrically for 3 days; format: functional, Stomach; settings: route intragastric; in short: as §2
[16] = test system: Mus musculus; experiment: Antiulcerogenic activity in ethanol-induced gastric ulcer Swiss albino mouse model assessed as inhibition of ulceration at 7.2 mg/kg administered intragastrically for 3 days relative to control; format: functional; settings: Stomach, po, 72 h, route intragastric; in short: as §2
[17] = test system: Rattus norvegicus; experiment: Antiinflammatory activity against carrageenan-induced paw edema in Sprague-Dawley rat assessed as paw volume at 20 mg/kg, po measured 60 mins post challenge by plethysmometer (reference value: 0.90 +/- 0.03 ml); format: functional
[18] = test system: Rattus norvegicus; experiment: Antiulcerogenic activity in pylorus ligation-induced gastric ulcer Sprague-Dawley rat model assessed as pH of gastric juice at 3.6 mg/kg, po for 3 days (Rvb =2.60 +/-0.55 ); format: functional
[19] = test system: Rattus norvegicus; experiment: Antiinflammatory activity against carrageenan-induced paw edema in Sprague-Dawley rat assessed as paw volume at 30 mg/kg, po measured 120 mins post challenge by plethysmometer (reference value: 1.13 +/- 0.04 ml); format: functional
[20] = test system: Rattus norvegicus; experiment: Antiulcerogenic activity in pylorus ligation-induced gastric ulcer Sprague-Dawley rat model assessed as volume of gastric juice at 3.6 mg/kg, po for 3 days (Rvb =5.96 +/-0.80 ml ); format: functional
[21] = test system: Rattus norvegicus; experiment: Antiulcerogenic activity in pylorus ligation-induced gastric ulcer Sprague-Dawley rat model assessed as stomach H+/K+-ATPase activity measuring Pi release per hour per mg protein at 3.6 mg/kg, po for 3 days (Rvb =11.44 +/-1.5 umol ); format: functional
[22] = test system: Rattus norvegicus; experiment: Antiinflammatory activity against carrageenan-induced paw edema in po dosed Sprague-Dawley rat assessed as inhibition of paw volume measured 180 mins post challenge by plethysmometer; format: functional, organism-based

Compound	Activity [1] [µmol]	inhibition in vivo at 30 mg/kg [2] [%]	Activity [3] [mL]	Activity [4] [µg/mL]	Activity [5] [mL]	Activity [6] [mL]	Activity [7] [µg/mL]	pH [8]	inhibition in vivo at 10 mg/kg [9] [%]	Activity [10] [mm]	inhibition in vivo at 20 mg/kg [11] [%]	Activity [12] [mL]	inhibition in vivo at 3.6 mg/kg [13] [%]	Activity [14] [mL]	Activity [15] [mm]	Activity [17] [mL]	pH [18]	Activity [19] [mL]	Activity [20] [mL]	Activity [21] [µmol]	also measured
COc1ccnc(CNc2ccc3c(c2)nc(C)n3C[C@@H](O)[C@H]2O[C@H](O)[C@@H](O)[C@H]2O)c1OC	6.34	72	0.41	4.54	0.4	2.39	4.79	4.73	41	34	62	0.53	61	0.52	49	0.44	4.53	0.38	2.56	6.88	inhibition in vivo at 7.2 mg/kg [16]: 73%
O=C([O-])Cc1ccccc1Nc1c(Cl)cccc1Cl.[Na+] [DICLOFENAC SODIUM]					0.35						73					0.38					
Cc1nc2cc(NCc3ccccn3)ccc2[nH]1		45	0.87		1.08				10		32	0.97		1.08		0.9		1.03			
COc1ccc2[nH]c([S+]([O-])Cc3ncc(C)c(OC)c3C)nc2c1 (configuration not stated) [OMEPRAZOLE]							4.92						68.3		40		4.26		2.64	7.1	
COc1ccnc(CNc2ccc3c(c2)nc(C)n3C[C@@H](O)[C@H]2O[C@H](O)[C@@H](O)[C@H]2O)c1C	6	58	0.63	4.34	0.68	2.24	4.62	4.31	22	42	53	0.68	57.9	0.88	53	0.68	4.1	0.64	2.31	6.78	inhibition in vivo at 7.2 mg/kg [16]: 66.6%
COc1ccnc(CNc2ccc3[nH]c(C)nc3c2)c1OC	6.88	61	0.65	4.74	0.69	2.6	5.02	4.01	15	67	57	0.7	30	0.88	88	0.7	3.64	0.65	2.98	7.91	inhibition in vivo at 7.2 mg/kg [16]: 46.8%; inhibition [22]: Dose-dependent effect
COc1ccnc(CNc2ccc3[nH]c(C)nc3c2)c1C		55	0.64		0.69				11		52	0.7		0.9		0.69		0.65			
COc1c(C)cnc(CNc2ccc3[nH]c(C)nc3c2)c1C		53	0.64		0.67				10		49	0.7		0.88		0.69		0.62			
Cc1nc2cc(NCc3ccccn3)ccc2n1C[C@@H](O)[C@H]1O[C@H](O)[C@@H](O)[C@H]1O	6.02	52	0.63	4.44	0.69	2.3	4.72	4.41	8	58	47	0.69	46	0.89	68	0.68	4.04	0.64	2.4	6.91	inhibition in vivo at 7.2 mg/kg [16]: 54%
COc1c(C)cnc(CNc2ccc3c(c2)nc(C)n3C[C@@H](O)[C@H]2O[C@H](O)[C@@H](O)[C@H]2O)c1C	6.62	56	0.49	4.56	0.48	2.38	4.8	4.39	36	30	50	0.61	62.6	0.64	47	0.5	4.14	0.43	2.48	7.01	inhibition in vivo at 7.2 mg/kg [16]: 76.2%
